Columns and labels:
[1] = tested on: bid−/− bim−/− mouse liver mitochondria (BAK); assay: MOMP assay, cyt c release from bid−/− bim−/− mouse liver mitochondria; assay type: biochemical; conditions: for BAK-mediated MOMP (cyt c release), bid−/− bim−/− mitochondria: 1 h incubation, peptides up to 50 μM
Procedure, shortened: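 Enriched mitochondrial fractions purified from bid−/− bim−/− mouse liver, run in parallel with bak−/− mouse liver mitochondria. Mitochondria incubated 1 h with unstapled or hydrocarbon-stapled BH3 peptides; MOMP read as cytochrome c release.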

cBAK = assay: Calpain protease sensitivity assay of cBAK; assay type: biochemical, human; conditions: 50 mM HEPES pH 7.5, 10 mM DTT, 1 µM m-calpain, 0.5 mM CaCl2, 1% CHAPS, 24°C
[2] = tested on: bak−/− mouse liver mitochondria; assay: MOMP assay with cBAK mutants or SAHBq–cBAK traps and NC BID ± ABT-737; assay type: biochemical; conditions: 1 h incubation
[3] = biological target: calpain-proteolyzed cBAK (residues 15–186) (human) (UniProt Q16611); assay: AUC

Which “BAK-mediated MOMP (cyt c release), bid−/− bim−/− mitochondria” value (from here on “BAK-mediated MOMP (cyt c release)”) [1] does the source give for “QPSPARAPAELEVECATQLRXFGDXLNFRQ (sidechain bridge or staple) [NOXA SAHB]” here?
The value was “unable to robustly activate BAK”.

What about the “BAK-mediated MOMP at the highest concentration tested” value ([1]; highest concentration tested) of the same molecule?
The value was “weak BAK-mediated MOMP”.

What does the source list for NLWAAQRYGRELRRMSDKFVDSFKK [BADa]?
Calpain sensitivity of cBAK with peptide, in CHAPS (cBAK): unable to activate cBAK; BAK-mediated MOMP (cyt c release), bid−/− bim−/− mitochondria [1]: largely inactive

Which “Calpain sensitivity of cBAK with peptide, in CHAPS” value (“Calpain sensitivity of cBAK” below) (cBAK) does the source give for LWAAQRIGRELRRMGDEMVDSI [BAD/BIDa] here?
Its value is “enhanced protease sensitivity”.

What about the “BAK-mediated MOMP (cyt c release)” value [1] of the same molecule?
Its value is “weakly active”.

With “LWAAQRYGRELRXMSDXFVDSF (sidechain bridge or staple) [BAD SAHB]” as the molecule, how does the “BAK-mediated MOMP (cyt c release)” value [1] read?
Its value is “unable to robustly activate BAK”.

What does the source list for `CN(C)CC[C@H](CSc1ccccc1)Nc1ccc(S(=O)(=O)NC(=O)c2ccc(N3CCN(Cc4ccccc4-c4ccc(Cl)cc4)CC3)cc2)cc1[N+](=O)[O-]` [ABT-737]?
Effect of ABT-737 on MOMP activity of BH2-tethered SAHBq–cBAK traps [2]: failed to enhance; Effect of ABT-737 on MOMP activity of untethered cBAK mutants [2]: augmented

With PAELEVECATQLRRFGDKLNFRQKLL [NOXAa] as the molecule, how does the “Calpain sensitivity of cBAK” value (cBAK) read?
The value was “unable to activate cBAK”.

What about the “BAK-mediated MOMP (cyt c release)” value [1] of the same molecule?
The value was “largely inactive”.

With `CC[C@H](C)[C@H](NC(=O)[C@H](CO)NC(=O)[C@H](CCCNC(=N)N)NC(=O)[C@H](CC(=O)O)NC(=O)[C@H](CCSC)NC(=O)[C@H](CO)NC(=O)[C@H](CC(=O)O)NC(=O)CNC(=O)[C@@H](NC(=O)[C@H](CCC(N)=O)NC(=O)[C@H](C)NC(=O)[C@H](CC(C)C)NC(=O)[C@H](Cc1c[nH]cn1)NC(=O)[C@H](CCCNC(=N)N)NC(=O)[C@H](C)NC(=O)[C@@H](NC(=O)[C@H](CC(N)=O)NC(=O)[C@H](CCCNC(=N)N)NC(=O)[C@@H](NC(=O)[C@@H](NC(=O)[C@H](CC(=O)O)NC(=O)[C@H](CCC(=O)O)NC(C)=O)[C@@H](C)CC)[C@@H](C)CC)[C@@H](C)CC)C(C)C)C(N)=O` [BH3a] as the molecule, how does the “Calpain sensitivity of cBAK” value (cBAK) read?
Its value is “susceptible to proteolysis by calpain”.

What does the source list for “BID SAHBa (stapled BID BH3 peptide) (from UniProt P55957 80-101)”?
fold enhancement of BAK binding over the unstapled counterpart (BH3a) [3]: 10 fold; stoichiometry N [3]: 1

Which “Calpain sensitivity of cBAK” value (cBAK) does the source give for AEIIVECATQLRRVGDKLNFRI [NOXA/BIDf] here?
Its value is “enhanced protease sensitivity”.

What about the “BAK-mediated MOMP (cyt c release)” value [1] of the same molecule?
The value was “weakly active”.

Source: PMC3683554 (Nature structural & molecular biology, 2013)
